The text below walks through data of ChEMBL document CHEMBL4311956, “A Qualified Success: Discovery of a New Series of ATAD2 Bromodomain Inhibitors with a Novel Binding Mode Using High-Throughput Screening and Hit Qualification” (J Med Chem, 2019).

For assay [1], the target named is T1, ATPase family AAA domain-containing protein 2 (Homo sapiens, UniProt Q6PL18).
T1 sequence (Q6PL18 whole entry): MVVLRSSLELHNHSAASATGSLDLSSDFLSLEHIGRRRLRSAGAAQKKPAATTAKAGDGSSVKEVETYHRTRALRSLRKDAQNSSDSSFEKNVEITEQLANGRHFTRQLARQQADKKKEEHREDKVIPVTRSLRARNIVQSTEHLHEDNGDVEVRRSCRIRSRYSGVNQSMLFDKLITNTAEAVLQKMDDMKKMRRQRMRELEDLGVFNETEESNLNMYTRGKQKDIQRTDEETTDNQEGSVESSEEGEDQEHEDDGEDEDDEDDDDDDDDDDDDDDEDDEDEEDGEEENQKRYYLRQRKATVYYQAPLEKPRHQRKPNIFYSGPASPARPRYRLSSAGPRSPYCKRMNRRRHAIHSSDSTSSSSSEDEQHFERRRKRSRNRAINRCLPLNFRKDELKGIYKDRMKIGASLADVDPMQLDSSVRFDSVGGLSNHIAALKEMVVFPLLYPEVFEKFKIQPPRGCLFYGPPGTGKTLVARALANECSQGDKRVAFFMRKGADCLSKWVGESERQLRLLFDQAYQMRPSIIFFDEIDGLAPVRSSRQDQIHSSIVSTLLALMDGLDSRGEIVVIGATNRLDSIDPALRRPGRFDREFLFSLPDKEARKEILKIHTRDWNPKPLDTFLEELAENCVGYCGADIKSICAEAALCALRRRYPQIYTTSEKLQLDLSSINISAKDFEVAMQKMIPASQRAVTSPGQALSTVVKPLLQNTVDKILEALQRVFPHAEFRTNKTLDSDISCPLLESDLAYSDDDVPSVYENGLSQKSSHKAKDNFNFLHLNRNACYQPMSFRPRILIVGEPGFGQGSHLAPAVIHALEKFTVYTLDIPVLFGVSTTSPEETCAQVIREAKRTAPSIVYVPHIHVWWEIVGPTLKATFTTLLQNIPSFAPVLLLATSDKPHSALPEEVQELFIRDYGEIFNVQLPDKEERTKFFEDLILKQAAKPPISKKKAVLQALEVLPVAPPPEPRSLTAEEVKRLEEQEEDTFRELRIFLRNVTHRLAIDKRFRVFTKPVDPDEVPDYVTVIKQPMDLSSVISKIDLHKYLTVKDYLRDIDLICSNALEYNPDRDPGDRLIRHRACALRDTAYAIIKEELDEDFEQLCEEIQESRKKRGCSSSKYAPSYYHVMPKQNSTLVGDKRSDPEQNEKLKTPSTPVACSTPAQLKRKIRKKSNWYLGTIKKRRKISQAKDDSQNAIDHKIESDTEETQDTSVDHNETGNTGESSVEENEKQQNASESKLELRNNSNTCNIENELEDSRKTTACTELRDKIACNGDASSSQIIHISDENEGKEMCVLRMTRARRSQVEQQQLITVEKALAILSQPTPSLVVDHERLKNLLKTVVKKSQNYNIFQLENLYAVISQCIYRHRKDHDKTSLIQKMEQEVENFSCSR
Description: Inhibition of ATAD2 bromodomain in human HUT78 chromatin lysate after 2 hrs by bromosphere competition binding assay. In short, it runs like this: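 Bromosphere chemoproteomic assay. Measures competitive inhibition of binding of endogenous full-length ATAD2 from Hut-78 cells.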

Assay [2] addresses Bromodomain-containing protein 2 (Homo sapiens, UniProt P25440, Y386A). Description: Displacement of Alexa Fluor 647 labelled ligand from His6-tagged BRD2 BD1 (1 to 473 residues)/BD2 Y386A mutant (unknown origin) after 30 mins by TR-FRET assay. In short, it runs like this:
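BET selectivity by TR-FRET fluoroligand displacement. Uses tandem BET bromodomain constructs carrying a mutation in the non-assayed bromodomain.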
(Time-resolved FRET reads energy transfer from a long-lived donor to a nearby acceptor.)

For assay [3], the species on record is Homo sapiens. The assay can be described thus: Selectivity ratio, ratio of inhibition of CECR2 (unknown origin) to displacement of SGRG-K(Ac)-GG-K(Ac)-GLG-K(Ac)-GGAKRHRKV-biotin) from His6/FLAG-tagged TEV fused ATAD2 bromodomain (981 to 1121 residues) expressed in Escherichia coli BL21(DE3) cells.
Assay [4] has as its target Transcription initiation factor TFIID subunit 1 (Homo sapiens, UniProt P21675). Description: Inhibition of TAF1 BD2 (unknown origin) by TR-FRET assay.
Assay [5] addresses Bromodomain-containing protein 7 (Homo sapiens, UniProt Q9NPI1). Description: Inhibition of BRD7 (unknown origin) by TR-FRET assay.
Assay [6] has as its target T1, ATPase family AAA domain-containing protein 2. Description: Displacement of SGRG-K(Ac)-GG-K(Ac)-GLG-K(Ac)-GGAKRHRKV-biotin) from His6/FLAG-tagged TEV fused ATAD2 bromodomain (981 to 1121 residues) (unknown origin) expressed in Escherichia coli BL21(DE3) cells after 30 mins by TR-FRET assay.
The species entered for assay [7] is Homo sapiens. Description: Selectivity ratio, ratio of inhibition of CECR2 (unknown origin) to Displacement of biotinylated H4 peptide from ATAD2B bromodomain (unknown origin) by TR-FRET assay.
Assay [8] has as its target Bromodomain-containing protein 9 (Homo sapiens, UniProt Q9H8M2). Description: Inhibition of BRD9 (unknown origin) by TR-FRET assay.
The next assay concerns the target CREB-binding protein (Homo sapiens, UniProt Q92793). The assay can be described thus: Inhibition of CREBBP (unknown origin) by TR-FRET assay.
For assay [9], the target named is Chromatin remodeling regulator CECR2 (Homo sapiens, UniProt Q9BXF3). The assay can be described thus: Inhibition of CECR2 (unknown origin) by TR-FRET assay.
The species named for assay [10] is Homo sapiens. The assay can be described thus: Selectivity ratio, ratio of inhibition of BRPF3 (unknown origin) to displacement of SGRG-K(Ac)-GG-K(Ac)-GLG-K(Ac)-GGAKRHRKV-biotin) from His6/FLAG-tagged TEV fused ATAD2 bromodomain (981 to 1121 residues) expressed in Escherichia coli BL21(DE3) cells.
In assay [11] the target is Bromodomain and PHD finger-containing protein 3 (Homo sapiens, UniProt Q9ULD4). The assay can be described thus: Inhibition of BRPF3 (unknown origin) by TR-FRET assay.

Each structure is given as a SMILES string. Bounds are passed on as bounds.

Sequence of Bromodomain-containing protein 9 (Q9H8M2 whole entry): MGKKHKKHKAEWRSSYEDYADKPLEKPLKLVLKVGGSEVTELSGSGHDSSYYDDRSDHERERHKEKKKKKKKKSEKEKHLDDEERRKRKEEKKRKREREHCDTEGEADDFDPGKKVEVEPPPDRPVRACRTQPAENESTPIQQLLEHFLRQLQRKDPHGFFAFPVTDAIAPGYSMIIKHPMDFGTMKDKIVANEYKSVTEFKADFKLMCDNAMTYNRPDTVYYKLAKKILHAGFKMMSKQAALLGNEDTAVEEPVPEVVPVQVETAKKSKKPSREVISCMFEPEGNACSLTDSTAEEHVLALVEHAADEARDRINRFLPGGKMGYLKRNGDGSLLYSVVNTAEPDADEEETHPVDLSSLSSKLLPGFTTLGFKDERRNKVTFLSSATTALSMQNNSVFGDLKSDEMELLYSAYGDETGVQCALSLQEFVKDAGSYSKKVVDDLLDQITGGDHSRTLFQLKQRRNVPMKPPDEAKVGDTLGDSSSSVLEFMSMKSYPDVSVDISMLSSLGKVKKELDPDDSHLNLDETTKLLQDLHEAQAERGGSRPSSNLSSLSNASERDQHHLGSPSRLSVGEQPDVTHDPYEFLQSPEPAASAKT
Sequence of Bromodomain-containing protein 7 (Q9NPI1 whole entry, the tested form may be a part): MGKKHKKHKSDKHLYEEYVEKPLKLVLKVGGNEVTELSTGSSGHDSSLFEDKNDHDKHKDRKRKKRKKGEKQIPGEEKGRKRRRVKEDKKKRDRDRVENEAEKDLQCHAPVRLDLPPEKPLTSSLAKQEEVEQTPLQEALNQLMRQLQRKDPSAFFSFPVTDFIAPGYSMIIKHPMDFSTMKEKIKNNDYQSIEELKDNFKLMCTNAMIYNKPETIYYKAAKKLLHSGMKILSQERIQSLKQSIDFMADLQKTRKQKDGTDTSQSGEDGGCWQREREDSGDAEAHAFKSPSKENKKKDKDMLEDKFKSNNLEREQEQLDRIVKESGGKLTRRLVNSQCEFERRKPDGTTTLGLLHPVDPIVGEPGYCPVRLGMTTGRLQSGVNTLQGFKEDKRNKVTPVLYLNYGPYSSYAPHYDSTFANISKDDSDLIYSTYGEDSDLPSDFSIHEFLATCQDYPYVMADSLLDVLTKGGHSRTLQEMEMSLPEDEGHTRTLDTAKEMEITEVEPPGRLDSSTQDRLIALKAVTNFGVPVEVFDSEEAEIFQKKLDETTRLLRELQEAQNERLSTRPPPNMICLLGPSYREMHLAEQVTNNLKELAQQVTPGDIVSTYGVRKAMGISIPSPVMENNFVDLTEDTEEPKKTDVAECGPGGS
Sequence of Bromodomain-containing protein 2 (P25440 whole entry Y386A, the tested form may be a part): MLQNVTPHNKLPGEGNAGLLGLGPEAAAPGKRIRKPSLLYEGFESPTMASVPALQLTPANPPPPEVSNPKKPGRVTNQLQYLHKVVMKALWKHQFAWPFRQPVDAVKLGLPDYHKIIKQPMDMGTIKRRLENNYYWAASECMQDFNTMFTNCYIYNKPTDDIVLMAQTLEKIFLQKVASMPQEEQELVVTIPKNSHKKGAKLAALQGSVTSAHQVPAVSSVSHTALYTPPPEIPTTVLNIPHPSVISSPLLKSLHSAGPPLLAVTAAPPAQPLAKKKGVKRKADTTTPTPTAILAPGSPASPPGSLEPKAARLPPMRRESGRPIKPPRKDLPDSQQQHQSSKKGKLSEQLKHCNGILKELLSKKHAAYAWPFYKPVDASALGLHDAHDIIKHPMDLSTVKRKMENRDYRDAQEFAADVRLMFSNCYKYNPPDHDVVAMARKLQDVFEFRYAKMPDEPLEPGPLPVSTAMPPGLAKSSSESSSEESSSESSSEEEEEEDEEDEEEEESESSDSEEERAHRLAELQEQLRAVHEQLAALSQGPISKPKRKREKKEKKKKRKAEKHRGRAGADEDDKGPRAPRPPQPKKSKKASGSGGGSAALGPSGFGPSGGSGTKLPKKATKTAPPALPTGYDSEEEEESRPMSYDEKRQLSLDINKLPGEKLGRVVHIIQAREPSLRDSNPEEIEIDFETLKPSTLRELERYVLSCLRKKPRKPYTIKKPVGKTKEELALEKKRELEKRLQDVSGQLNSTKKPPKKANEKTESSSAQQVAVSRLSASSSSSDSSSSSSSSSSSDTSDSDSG
Sequence of CREB-binding protein (Q92793 whole entry): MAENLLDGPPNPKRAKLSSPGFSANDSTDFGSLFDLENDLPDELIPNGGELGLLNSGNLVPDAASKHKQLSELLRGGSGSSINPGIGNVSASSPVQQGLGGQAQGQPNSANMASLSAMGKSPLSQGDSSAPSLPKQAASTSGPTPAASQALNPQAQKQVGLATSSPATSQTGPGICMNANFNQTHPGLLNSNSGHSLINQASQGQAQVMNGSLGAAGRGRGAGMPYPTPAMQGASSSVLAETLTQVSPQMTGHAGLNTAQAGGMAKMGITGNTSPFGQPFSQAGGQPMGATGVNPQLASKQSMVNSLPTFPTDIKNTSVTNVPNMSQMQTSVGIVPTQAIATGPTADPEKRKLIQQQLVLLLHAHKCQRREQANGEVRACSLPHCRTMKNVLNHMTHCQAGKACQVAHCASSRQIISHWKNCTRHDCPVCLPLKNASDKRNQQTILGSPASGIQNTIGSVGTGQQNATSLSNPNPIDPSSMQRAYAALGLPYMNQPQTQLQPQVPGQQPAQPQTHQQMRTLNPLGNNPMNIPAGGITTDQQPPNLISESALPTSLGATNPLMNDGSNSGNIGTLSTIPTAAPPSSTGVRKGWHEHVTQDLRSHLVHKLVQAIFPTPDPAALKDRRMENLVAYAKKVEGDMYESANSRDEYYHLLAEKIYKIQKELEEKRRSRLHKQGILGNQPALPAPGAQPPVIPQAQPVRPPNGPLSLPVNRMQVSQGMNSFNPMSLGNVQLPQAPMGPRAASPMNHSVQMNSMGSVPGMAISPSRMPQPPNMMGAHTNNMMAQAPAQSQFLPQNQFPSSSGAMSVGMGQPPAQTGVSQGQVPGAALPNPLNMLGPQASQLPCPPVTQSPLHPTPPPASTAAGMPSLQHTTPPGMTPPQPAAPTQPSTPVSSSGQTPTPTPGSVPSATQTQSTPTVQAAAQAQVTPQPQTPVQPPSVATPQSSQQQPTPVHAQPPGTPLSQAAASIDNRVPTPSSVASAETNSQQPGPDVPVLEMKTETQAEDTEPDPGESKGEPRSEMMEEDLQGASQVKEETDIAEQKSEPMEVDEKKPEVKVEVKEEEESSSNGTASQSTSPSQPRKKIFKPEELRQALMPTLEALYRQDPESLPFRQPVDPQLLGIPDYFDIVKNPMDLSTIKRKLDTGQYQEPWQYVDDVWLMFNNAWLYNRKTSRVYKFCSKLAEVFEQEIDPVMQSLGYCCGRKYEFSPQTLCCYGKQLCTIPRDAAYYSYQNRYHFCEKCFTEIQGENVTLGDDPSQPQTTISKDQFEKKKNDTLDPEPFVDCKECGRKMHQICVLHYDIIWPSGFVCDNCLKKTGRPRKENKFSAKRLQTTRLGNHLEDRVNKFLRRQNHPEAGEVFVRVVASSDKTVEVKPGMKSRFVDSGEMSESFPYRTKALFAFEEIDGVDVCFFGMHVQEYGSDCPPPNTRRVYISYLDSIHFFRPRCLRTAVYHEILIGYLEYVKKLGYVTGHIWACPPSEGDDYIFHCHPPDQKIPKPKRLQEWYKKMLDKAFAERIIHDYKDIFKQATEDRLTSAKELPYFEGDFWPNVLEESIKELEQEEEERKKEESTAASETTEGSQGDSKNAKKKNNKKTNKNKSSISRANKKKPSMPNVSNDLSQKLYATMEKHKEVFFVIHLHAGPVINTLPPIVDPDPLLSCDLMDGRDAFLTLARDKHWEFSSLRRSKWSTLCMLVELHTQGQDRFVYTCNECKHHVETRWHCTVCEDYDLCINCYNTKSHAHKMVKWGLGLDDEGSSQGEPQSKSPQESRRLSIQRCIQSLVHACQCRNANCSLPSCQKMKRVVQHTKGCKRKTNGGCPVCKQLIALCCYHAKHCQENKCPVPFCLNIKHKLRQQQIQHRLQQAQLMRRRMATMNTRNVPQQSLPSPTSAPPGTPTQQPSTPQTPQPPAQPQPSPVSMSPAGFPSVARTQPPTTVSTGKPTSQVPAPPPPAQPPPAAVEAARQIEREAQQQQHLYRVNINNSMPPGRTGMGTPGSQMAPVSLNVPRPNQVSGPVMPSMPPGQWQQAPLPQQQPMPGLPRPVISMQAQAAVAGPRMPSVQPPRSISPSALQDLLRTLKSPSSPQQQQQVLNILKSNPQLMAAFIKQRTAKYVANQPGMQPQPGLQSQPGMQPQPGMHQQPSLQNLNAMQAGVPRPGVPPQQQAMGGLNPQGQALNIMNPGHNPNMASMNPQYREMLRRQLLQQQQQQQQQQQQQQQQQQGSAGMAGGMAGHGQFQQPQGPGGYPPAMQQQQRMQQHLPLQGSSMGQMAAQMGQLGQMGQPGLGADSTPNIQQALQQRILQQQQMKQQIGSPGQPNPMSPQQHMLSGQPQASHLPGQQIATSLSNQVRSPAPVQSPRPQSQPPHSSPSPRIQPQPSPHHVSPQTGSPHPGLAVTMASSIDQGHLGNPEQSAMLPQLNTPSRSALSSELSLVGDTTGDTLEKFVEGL

What is called IC50 is the concentration that gives 50% inhibition. A low value points to inhibition by little substance. As to `CC1(C2CC2)NC(=O)N(CC(=O)Nc2ccc(Br)c(S(=O)(=O)N3CCCCC3)c2)C1=O` (racemic), the concentration for half-maximal inhibition (IC50) in [1] was 3.98 µM; in assay [2], above 50.1 µM; in assay [4] it was 3.98 µM; in [5] it was 63.1 µM; in assay [6], 0.316 µM; in [8] it was above 50.1 µM. Besides, the values for the IC50 (on CREB-binding protein; in assay [9]; in assay [11]) were above 100 µM, 2.51 µM and 10 µM, respectively. In addition, the Selectivity ratio in the assay filed under Homo sapiens [3], in the assay filed under Homo sapiens [7] and in the assay listed under Homo sapiens [10] was above 10 in each case.
